# Results reported in ChEMBL document CHEMBL5724801, “EUbOPEN Chemogenomics Library - Multiplex” (2024).
# Where “and” joins values, the source holds several entries; their conditions need not be identical. Equal entries are not always repeated.
# System: Fibroblast
# Assay: Multiplex assay against human fibroblast
# Type: toxicity, cell-based
# Summary of the method: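 Hoechst33342, BioTracker Green Microtubule Cytoskeleton Dye, MitoTracker Red and Annexin V Alexa Fluor 680 were added to live cells at seeding, and imaging on a CQ1 microscope at 37°C and 5% CO2 followed compound addition. Gating by CellPathfinder machine learning separated cells into Hoechst high-intensity objects or normal cells, then normal cells into healthy, pyknosed or fragmented nuclei, then pyknosed cells into mitotic or apoptotic. Per cents of healthy-nucleus cells are reported for the tubulin, mitochondrial-mass and membrane-permeability phenotypes.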
# [1] = 12 h, 1 µM, compound concentration 1 uM
# [2] = 12 h, 10 µM, compound concentration 10 uM
# [3] = 24 h, 1 µM, compound concentration 1 uM
# [4] = 24 h, 10 µM, compound concentration 10 uM
# [5] = 48 h, 1 µM, compound concentration 1 uM
# [6] = 48 h, 10 µM, compound concentration 10 uM
smiles,measurement,setting,value
COc1cc2nc(N3CCN(C(=O)c4ccco4)CC3)nc(N)c2cc1OC.Cl [PRAZOSIN HYDROCHLORIDE],Population Apoptotic (%),[1],38% and 49%
same,Population Fragmented Nuclei (%),[1],22% and 20%
same,Population Healthy Nuclei (%),[1],57% and 52%
same,Population Hoechst High Intensity Objects (%),[1],1% and 4%
same,Population Membrane Permeable-Phenotype (%),[1],1% and 5%
same,Population Mitochondria Different-Phenotype (%),[1],1% and 7%
same,Population Mitotic Cells (%),[1],61% and 50%
same,Population Normal (%),[1],98% and 95%
same,Population Pyknosed Nuclei (%),[1],19% and 27%
same,Population Tubulin-Different-Phenotype (%),[1],26% and 46%
same,Total Cell Count,[1],174 and 194
same,Population Apoptotic (%),[2],44% and 31%
same,Population Fragmented Nuclei (%),[2],23% and 35%
same,Population Healthy Nuclei (%),[2],64% and 42%
same,Population Hoechst High Intensity Objects (%),[2],1% and 5%
same,Population Membrane Permeable-Phenotype (%),[2],0% and 9%
same,Population Mitochondria Different-Phenotype (%),[2],7% and 3%
same,Population Mitotic Cells (%),[2],56% and 68%
same,Population Normal (%),[2],98% and 94%
same,Population Pyknosed Nuclei (%),[2],12% and 21%
same,Population Tubulin-Different-Phenotype (%),[2],49% and 65%
same,Total Cell Count,[2],198 and 155
same,Population Apoptotic (%),[3],50% and 45%
same,Population Fragmented Nuclei (%),[3],20%
same,Population Healthy Nuclei (%),[3],63% and 57%
same,Population Hoechst High Intensity Objects (%),[3],2% and 7%
same,Population Membrane Permeable-Phenotype (%),[3],0% and 12%
same,Population Mitochondria Different-Phenotype (%),[3],2% and 3%
same,Population Mitotic Cells (%),[3],50% and 54%
same,Population Normal (%),[3],97% and 92%
same,Population Pyknosed Nuclei (%),[3],15% and 21%
same,Population Tubulin-Different-Phenotype (%),[3],28% and 58%
same,Total Cell Count,[3],181 and 185
same,Population Apoptotic (%),[4],46% and 61%
same,Population Fragmented Nuclei (%),[4],23% and 35%
same,Population Healthy Nuclei (%),[4],69% and 49%
same,Population Hoechst High Intensity Objects (%),[4],3% and 7%
same,Population Membrane Permeable-Phenotype (%),[4],0% and 10%
same,Population Mitochondria Different-Phenotype (%),[4],6% and 11%
same,Population Mitotic Cells (%),[4],53% and 38%
same,Population Normal (%),[4],96% and 92%
same,Population Pyknosed Nuclei (%),[4],6% and 15%
same,Population Tubulin-Different-Phenotype (%),[4],45% and 73%
same,Total Cell Count,[4],201 and 152
same,Population Apoptotic (%),[5],52% and 66%
same,Population Fragmented Nuclei (%),[5],24% and 29%
same,Population Healthy Nuclei (%),[5],62% and 56%
same,Population Hoechst High Intensity Objects (%),[5],3%
same,Population Membrane Permeable-Phenotype (%),[5],0% and 8%
same,Population Mitochondria Different-Phenotype (%),[5],1% and 6%
same,Population Mitotic Cells (%),[5],47% and 33%
same,Population Normal (%),[5],96%
same,Population Pyknosed Nuclei (%),[5],13% and 14%
same,Population Tubulin-Different-Phenotype (%),[5],22% and 57%
same,Total Cell Count,[5],182 and 197
same,Population Apoptotic (%),[6],66% and 46%
same,Population Fragmented Nuclei (%),[6],25% and 42%
same,Population Healthy Nuclei (%),[6],68% and 49%
same,Population Hoechst High Intensity Objects (%),[6],1% and 5%
same,Population Membrane Permeable-Phenotype (%),[6],0% and 5%
same,Population Mitochondria Different-Phenotype (%),[6],4% and 5%
same,Population Mitotic Cells (%),[6],33% and 53%
same,Population Normal (%),[6],98% and 94%
same,Population Pyknosed Nuclei (%),[6],6% and 8%
same,Population Tubulin-Different-Phenotype (%),[6],32% and 48%
same,Total Cell Count,[6],201 and 170
